Experiments:
[1] = Selectivity index, ratio of IC50 for MRC5 cells to IC50 for chloroquine-sensitive NF54 isolated Plasmodium falciparum 3D7; format: toxicity, cell-based; conditions: human; read-out: Ratio IC50
MRC5 = experiment: Cytotoxicity against human MRC5 cells assessed as cell growth inhibition after 48 hrs by alamar blue assay; format: cell-based; conditions: MRC5, 48 h
In short: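 Human MRC-5 fibroblasts kept in DMEM with 10% FBS, 2 mM glutamine, streptomycin and penicillin at 37 °C, 5% CO2. Seeded at 2.5 × 10⁴ cells/well, 24 h, then DMSO-dissolved compounds diluted in medium were added; control wells held 0.1% DMSO final. Exposure 48 h; Alamar Blue added for the last 3 h; fluorescence read at 530–560 nm excitation.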

Plasmodium falciparum = experiment: Antimalarial activity against chloroquine-sensitive NF54 isolated Plasmodium falciparum 3D7 infected in erythrocytes assessed as inhibition of parasitic growth after 48 hrs by optical microscopy; format: functional, organism-based; conditions: 3D7, 48 h
In short: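 P. falciparum 3D7 in erythrocytes at 1% initial parasitemia, 2% hematocrit. Samples dissolved in DMSO at 10 mg/mL stock, diluted in complete medium to seven test concentrations. Each dilution tested in triplicate; 48 h at 37 °C. Growth inhibition read by optical microscopy of well contents.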

| Compound | selectivity ratio [1] | IC50 (MRC5) | IC50 (Plasmodium falciparum) |
| --- | --- | --- | --- |
| COC1=CC(=O)c2ccccc2C12CO2 (stereo not given) | < 2.3 | 116 µM | > 50 µM |
| CC1(C)CCC2=C(O1)C(=O)c1ccccc1C2=O [ALPHA-LAPACHONE] |  | > 100 µM | > 50 µM |
| O=C1C(Cl)=C(Cl)C(=O)C(Cl)=C1Cl [CHLORANIL] | > 4.4 | > 100 µM | 22.4 µM |
| C=CCOC1=CC(=O)c2ccccc2C12CO2 (stereo not given) | < 0.53 | 26.4 µM | > 50 µM |
| O=C1C=C(Nc2ccccc2)C(=O)c2ccccc21 | > 15 | > 100 µM | 6.3 µM |
| COc1c(Cl)c(Cl)c(OC)c(C#N)c1C#N |  | > 100 µM | > 50 µM |
| COC1=CC(=O)c2ccccc2C1=O [2-Methoxy-1,4-naphthoquinone] | < 0.1 | 5.2 µM | > 50 µM |
| N#CC1=C(C#N)C(=O)C(Cl)=C(Cl)C1=O |  | > 100 µM | > 50 µM |
| C=CCOC1=CC(=O)c2ccccc2C1=O | 12 | 64.8 µM | 5.18 µM |
| NC1=CC(=O)c2ccccc2C1=O | 63 | 322 µM | 5.14 µM |
| NC1=CC(=O)c2ccccc2C12CO2 (stereo not given) |  | > 100 µM | > 50 µM |
| O=C1C(Cl)=C(Cl)C2(CO2)c2ccccc21 (stereo not given) | 15 | 92.5 µM | 6.22 µM |
| O=C1C=C(Nc2ccccc2)C2(CO2)c2ccccc21 (stereo not given) | < 2.7 | 135 µM | > 50 µM |
| CC1(C)CCC2=C(O1)C1(CO1)c1ccccc1C2=O (stereo not given) | > 27 | > 100 µM | 3.71 µM |
| CC1(C)CC2=C(O1)C1(CO1)c1ccccc1C2=O (stereo not given) | < 1.1 | 55.7 µM | > 50 µM |
| O=C1C(Cl)=C(Cl)C(=O)c2ccccc21 [Dichlon] | 7.2 | 98.2 µM | 13.9 µM |
| CC1(C)CC2=C(O1)C(=O)c1ccccc1C2=O | < 1.1 | 56.1 µM | > 50 µM |
| O=C1C(Cl)=C(Cl)C2(CO2)C(Cl)=C1Cl | 93 | 368 µM | 3.95 µM |

From ChEMBL document CHEMBL3758142, “Synthesis and antimalarial activity of quinones and structurally-related oxirane derivatives” (Eur J Med Chem, 2016)
